Assay results taken from PubChem BioAssay.
Results filed as inconclusive are left out. Active and inactive are the calls of the source.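 Rule for the calls, unless noted: active = viability increase at or above a cutoff of the median across tested compounds plus 3 SD (cut at about 8.5% in these data, passing the limit was not always enough); inconclusive = some gains above the cutoff, reason not given; inactive = the rest.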

Experiments:
[1] = OD615 S. cerevisiae growth inhibition, permissive medium, pilot counter-assay, permissive growth control for S. cerevisiae lifespan shortening project (AID 705;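 active = growth inhibition above 25% in both replicates, a cutoff set 3 SD above the mean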); details: OD615, 24 h, at 10 µM, hits give high values
In short: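 System: engineered DeaD yeast; Medium: permissive raffinose/galactose medium; Compound dosing: 10 µM single dose, 0.25% DMSO; Incubation: 4 h cell pre-growth, 24 h exposure at 30 °C; Technique: OD at 615 nm; Evaluation: growth inhibition from lowered OD615 after 24 h.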

[2] = Restrictive medium S. cerevisiae growth inhibition, OD615, pilot screen of yeast lifespan reduction project, restrictive growth control (AID 706;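 active = growth inhibition above a set limit, 3 SD over mean compound inhibition, in both replicates, cut at about 43% in these data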;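 note: modified DeaD lifespan yeast strain shifted to restrictive glucose medium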); details: OD615, 48 h, at 10 µM, hits give high values
In short: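 Material: modified S. cerevisiae; buffer or medium: CSMM-D glucose medium; doses: one concentration, 10 µM final, 0.25% DMSO; incubation: 48 h compound exposure at 30 °C; detection: optical density at 615 nm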

[3] = viability gain of MRP-1-high H69AR cells under doxorubicin, pilot screen, MRP-1 activator project, CellTiter-Glo, duplicate (AID 807); details: H69AR viability with doxorubicin, CellTiter-Glo luminescence; at 10 µM; hits give high values;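 note: compound pretreatment 18-22 h then 72 h combined with doxorubicin; 0% = doxorubicin alone and 100% = vehicle without doxorubicin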
[4] = growth suppression of beta-catenin knockout HCT116, pilot screen, human colon tumor cells (AID 823;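 active = cell viability at or below a set limit in both duplicate runs, the limit being the all-compound median minus 4 SD, cut at about 23% in these data, passing the limit was not always enough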;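 note: 0% = wells killed by 20 µM Hyamine and 100% = untreated DMSO cell wells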); details: CellTiter-Glo, 60 h, at 10 µM, hits give low values
[5] = growth suppression of PTEN-deleted HCT116, pilot screen, cell-based, HCT116 clonal line, CellTiter-Glo (AID 824;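 active = viability at or below 27.92% in each of two runs, the all-compound median minus 4 SD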;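 note: 0% = 20 µM Hyamine control and 100% = vehicle cell control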); details: 60 h, at 10 µM, hits give low values
[6] = inhibitors of the yeast RAM network, pilot screen, dse1pr::URA3 reporter, 5-FOA selection (AID 869;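 active = inhibition over a set limit, the all-compound mean plus 3 SD, in both replicate runs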;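 note: 0% = DMSO wells with no growth and 100% = 10 µM 1-NA-PP1 with full growth; RAM network block rescues cells from 5-FOA so hits raise OD615 growth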); details: S. cerevisiae dse1pr::URA3 5-FOA growth, OD615, 2 d; at 10 µM; hits give high values; strain carries analog-sensitive mutant Cbk1 kinase
[7] = RAM signaling pathway blockade in yeast – S. cerevisiae, Pdr1DBD-CYC8 efflux-inhibited sensitized strain, primary screen (AID 1298;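 active = RAM network inhibition above 8.4% in each of two replicates, 3 SD over the compound average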;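 note: 0% = DMSO untreated cells without growth and 100% = 10 µM 1-NA-PP1 full growth; higher means more yeast growth rescued from 5-FOA killing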); details: S. cerevisiae cbk1-as DSE1-URA3 strain, 5-FOA growth OD615, 2 d; at 50 µM; hits give high values

O=S(=O)(c1ccc(N2CC=C(c3ccccc3)CC2)nc1)N1CCCC1
inactive: growth inhibition [1] -6.39% | growth inhibition [2] -12.5% | viability increase [3] -7% | inhibition [6] 2.18% | RAM network inhibition [7] 2.69%
active: viability [4] 4.45% | viability [5] 3.3%

CCCc1nnc(NC(=O)CCC(=O)O)s1
inactive: growth inhibition [1] -4.72% | growth inhibition [2] -1.89% | viability increase [3] -1.02% | viability [4] 92.8% | viability [5] 95.4% | inhibition [6] 0.765% | RAM network inhibition [7] 0%

CCn1c(C)nc2cc(S(=O)(=O)N3CCCC3)ccc21
inactive: growth inhibition [1] -1.56% | growth inhibition [2] 11.8% | viability increase [3] -1.11% | viability [4] 94.3% | viability [5] 88.6% | inhibition [6] 0.805% | RAM network inhibition [7] 2.71%

Cc1cc(C)c2c3c(c(-c4ccccc4)n2n1)c(=O)n(C)c(=O)n3C
inactive: growth inhibition [1] -9.68% | growth inhibition [2] -1.79% | viability increase [3] -1.8% | viability [4] 101% | viability [5] 94% | inhibition [6] 2.26% | RAM network inhibition [7] 5.77%

CCOC(=O)c1ccc(N2CSC3=C(C#N)C(c4ccc(OC)cc4OC)CC(=O)N3C2)cc1 (configuration not stated)
inactive: growth inhibition [1] 6.21% | growth inhibition [2] 24.4% | viability increase [3] -4.16% | viability [4] 92.3% | viability [5] 93.2% | inhibition [6] 2.44% | RAM network inhibition [7] 1.72%

CC(=O)Nc1ccc(S(=O)(=O)N2CCSCC2)cc1
inactive: growth inhibition [1] -14.7% | growth inhibition [2] -27.7% | viability increase [3] -2.25% | viability [4] 98.6% | viability [5] 98.5% | inhibition [6] 1.88% | RAM network inhibition [7] 3.21%

CCN(CC)C(=O)c1cc2sc3ccccc3c2s1
inactive: growth inhibition [1] -11.5% | growth inhibition [2] -2.27% | viability increase [3] 0.41% | viability [4] 88.1% | viability [5] 95% | inhibition [6] -0.05% | RAM network inhibition [7] 3.43%

O=C(Oc1ccnc2cc(Cl)ccc12)N1CCOCC1
inactive: growth inhibition [1] -4.51% | growth inhibition [2] 5.71% | viability increase [3] -3.29% | viability [4] 87.3% | viability [5] 87.8% | inhibition [6] 1.1% | RAM network inhibition [7] 7.61%

CCCCn1cc(C(C)(C)C)c(C#N)c1NC(C)=O
inactive: growth inhibition [1] -21.7% | growth inhibition [2] -4.88% | viability increase [3] -1.24% | viability [4] 97.8% | viability [5] 98.8% | inhibition [6] 1.43% | RAM network inhibition [7] 5.33%

COc1ccc(-c2cc(C(F)(F)F)n3nc(C(=O)N4CCCC4)cc3n2)cc1
inactive: growth inhibition [1] -5.39% | growth inhibition [2] -2.34% | viability increase [3] -3.39% | viability [4] 93.9% | viability [5] 84.7% | inhibition [6] 1.71% | RAM network inhibition [7] 7.1%

CC1CC(C)CN(C(=O)CSc2nnc(-c3ccc(Cl)cc3)o2)C1 (configuration not stated)
inactive: growth inhibition [1] -0.98% | growth inhibition [2] -3.64% | viability increase [3] 1.73% | viability [4] 94.1% | viability [5] 89.2% | inhibition [6] 1.4% | RAM network inhibition [7] 7.35%

O=C(NCCNC(=O)c1ccc(Br)o1)c1ccc(Br)o1
inactive: growth inhibition [1] -7.92% | growth inhibition [2] 4.26% | viability increase [3] 1.39% | viability [4] 99.1% | viability [5] 105% | inhibition [6] 0.39% | RAM network inhibition [7] 0.1%

O=C(O)CCC(C(=O)O)n1c(O)c(C2=c3ccccc3=NC2=O)sc1=S (configuration not stated)
inactive: growth inhibition [1] -5.76% | growth inhibition [2] -1.01% | viability increase [3] -4.54% | viability [4] 97.7% | viability [5] 95.3% | inhibition [6] 2.23% | RAM network inhibition [7] -0.11%

COc1ccc(-n2c(Cc3cccn3C)nnc2SCC(=O)Nc2ccc(C(C)=O)cc2)cc1
inactive: growth inhibition [1] 3.63% | growth inhibition [2] 17.8% | viability increase [3] -3.67% | viability [4] 99.4% | viability [5] 90.8% | inhibition [6] 1.6% | RAM network inhibition [7] 3.56%

Cc1cc(C)n(-c2nc(C)nc(NCc3ccccc3)n2)n1
inactive: growth inhibition [1] -17.5% | growth inhibition [2] -11.6% | viability increase [3] -2.88% | viability [4] 88.4% | viability [5] 82.7% | inhibition [6] 0.215% | RAM network inhibition [7] 0.98%

CCSc1nnc(NC(=O)c2ccccc2)s1
inactive: growth inhibition [1] -19.1% | growth inhibition [2] 0.02% | viability increase [3] 1.94% | viability [4] 95.2% | viability [5] 98.7% | inhibition [6] 1.25% | RAM network inhibition [7] 4.7%

C/C(N)=C(/C#N)C(=O)CSc1n[nH]c(-c2ccccc2Br)n1
inactive: growth inhibition [1] -8.32% | growth inhibition [2] 8.69% | viability increase [3] 2.73% | viability [4] 110% | viability [5] 105% | inhibition [6] -0.48% | RAM network inhibition [7] -1.02%

O=C1CC(C(=O)Nc2nccs2)C(c2ccccc2)O1 (configuration not stated)
inactive: growth inhibition [1] -4.84% | growth inhibition [2] -14.8% | viability increase [3] -0.76% | viability [4] 107% | viability [5] 99.3% | inhibition [6] 0.94% | RAM network inhibition [7] 0.09%

COCc1cc(C)nc(N2CCN(c3ccccc3)CC2)c1C#N
inactive: growth inhibition [1] -15.6% | growth inhibition [2] -7.64% | viability increase [3] 0.13% | viability [4] 86.3% | viability [5] 81.9% | inhibition [6] 2.28% | RAM network inhibition [7] 6.31%

COc1ccccc1N=C(C)C1=C(O)CSC1=O
inactive: growth inhibition [1] -9.17% | growth inhibition [2] -5.92% | viability increase [3] -1.29% | viability [4] 99.6% | viability [5] 93.3% | inhibition [6] -0.17% | RAM network inhibition [7] 6.89%

CCC1CCCCN1Cc1nc2c(c(=O)n(C)c(=O)n2C)n1Cc1cccc2ccccc12 (configuration not stated)
inactive: growth inhibition [1] -13.7% | growth inhibition [2] -7.96% | viability increase [3] -1.54% | viability [4] 92.5% | viability [5] 83.1% | inhibition [6] 0.67% | RAM network inhibition [7] 8.51%

c1nc2nc3c(c(N4CCOCC4)n2n1)CCCC3
inactive: growth inhibition [1] -6.33% | growth inhibition [2] 11.4% | viability increase [3] -1.47% | viability [4] 103% | viability [5] 99.7% | inhibition [6] 0.645% | RAM network inhibition [7] 0.44%

CCOC(=O)c1ccccc1NC(=O)Cn1cnc2c(nnn2-c2ccc(C)cc2)c1=O
inactive: growth inhibition [1] -7.68% | growth inhibition [2] 4.12% | viability increase [3] -4.32% | viability [4] 97% | viability [5] 88% | inhibition [6] 2.62% | RAM network inhibition [7] 3.5%

CC(=O)N1C(C(=O)O)CSC1c1ccc(C)cc1 (configuration not stated)
inactive: growth inhibition [1] 4.69% | growth inhibition [2] 8.76% | viability increase [3] -0.04% | viability [4] 95.3% | viability [5] 95.6% | inhibition [6] -0.43% | RAM network inhibition [7] -1.41%

Oc1ccccc1CNc1nc2ccccc2n1CCN1CCCCC1
inactive: growth inhibition [1] -15.8% | growth inhibition [2] -9.88% | viability increase [3] -8.6% | viability [4] 52.5% | viability [5] 48.8% | inhibition [6] 2.86% | RAM network inhibition [7] 1.77%

Brc1ccc(OCCOCCN2CCOCC2)cc1
inactive: growth inhibition [1] -13.4% | growth inhibition [2] -8.66% | viability increase [3] 2.95% | viability [4] 91.7% | viability [5] 93% | inhibition [6] 0.12% | RAM network inhibition [7] 1.24%

CC(Oc1ccc(Cl)cc1Cl)C(=O)NCCCN1CCOCC1 (configuration not stated)
inactive: growth inhibition [1] -8.88% | growth inhibition [2] -10.2% | viability increase [3] 0.14% | viability [4] 96% | viability [5] 95% | inhibition [6] -0.36% | RAM network inhibition [7] 0.47%

CCOC(=O)c1ccc(N2C(=O)CC(SCC(N)C(=O)OCC)C2=O)cc1 (configuration not stated)
inactive: growth inhibition [1] -4.09% | growth inhibition [2] -7.37% | viability increase [3] -2.49% | viability [4] 102% | viability [5] 85.6% | inhibition [6] 1.47% | RAM network inhibition [7] 3.7%

CN1C(=O)NC(c2ccccc2)C2=C1CN(Cc1ccco1)C2=O (configuration not stated)
inactive: growth inhibition [1] -6.95% | growth inhibition [2] -14.4% | viability increase [3] -2.48% | viability [4] 90.4% | viability [5] 89.7% | inhibition [6] 1.47% | RAM network inhibition [7] 3%

COc1ccc(-n2c(SCC(=O)Nc3ccccc3)nc3c(c2=O)SCC3)cc1
inactive: growth inhibition [1] -1.34% | growth inhibition [2] 0.23% | viability increase [3] 3.8% | viability [4] 101% | viability [5] 96% | inhibition [6] 0.755% | RAM network inhibition [7] 9.27%

COc1ccc(-n2c(Cc3cccn3C)nnc2SCC(=O)N2CCC(C)CC2)cc1
inactive: growth inhibition [1] 4.99% | growth inhibition [2] 18.8% | viability increase [3] -0.89% | viability [4] 94% | viability [5] 94.5% | inhibition [6] 1.42% | RAM network inhibition [7] 2.73%

CCCn1c(=S)[nH]c2cc(C(=O)NCC3CCCO3)ccc2c1=O (configuration not stated)
inactive: growth inhibition [1] -1.52% | growth inhibition [2] 7.49% | viability increase [3] 0.21% | viability [4] 104% | viability [5] 86.5% | inhibition [6] 1.96% | RAM network inhibition [7] 2.81%

CCN1CCN(c2ncnc3c2sc(=S)n3-c2ccccc2)CC1
inactive: growth inhibition [1] 8.5% | growth inhibition [2] 11.5% | viability increase [3] -3.4% | viability [4] 85.4% | viability [5] 84.9% | inhibition [6] 1.73% | RAM network inhibition [7] -0.06%

Cc1cccc(C(=O)Nc2cc(=O)n(C)c(=O)n2C)c1
inactive: growth inhibition [1] -14.2% | growth inhibition [2] -21.9% | viability increase [3] -0.85% | viability [4] 105% | viability [5] 92.4% | inhibition [6] 0.905% | RAM network inhibition [7] 1.04%

CCn1c(=O)cc(OCC(=O)Nc2ccccc2C#N)c2ccccc21
inactive: growth inhibition [1] -22.1% | growth inhibition [2] -8.12% | viability increase [3] -1.86% | viability [4] 95.1% | viability [5] 94.7% | inhibition [6] 2.12% | RAM network inhibition [7] 4.46%

Cc1cccc(-c2nc(CS(=O)CC(=O)N3CCCCC3)c(C)o2)c1 (configuration not stated)
inactive: growth inhibition [1] -8.38% | growth inhibition [2] -15.3% | viability increase [3] -0.7% | viability [4] 101% | viability [5] 92.3% | inhibition [6] 0.205% | RAM network inhibition [7] 3.41%
